In the library only some 4.2% were active in any assay of this set; here they are far more common.
Rad51 HR inh: Rad51 (human) homologous recombination inhibition. inhibition, % at 10 µM. AID 1385. actives 0.085% (n = 200,000). Q06609. hRad51 DNA strand exchange, fluorescence dequenching;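 active means inhibition above 40% at the single screening dose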;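 further: 0% = DMSO control wells and 100% = blanks with heterologous ssDNA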
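material = hRad51 filaments on single-stranded DNA | timing = filaments 15 min 37 °C, then compound 30 min | signal = FRET fluorescence dequenching, excitation 485 nm, emission 520 nm | benchmarks = control wells and blank wells on each plate | evaluation = percent inhibition relative to plate controls and blanks | compound = 10 µM final, single point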
SKKanGAS inh: SKKanGAS growth inhibition; actives 1.3% (n = 300,000); S. pyogenes SKKanGAS, kanamycin growth, BacTiter-Glo, 6 h; inhibition, % at 7.5 µM;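 active means mean replicate score, as percent of positive control median, at least 50; inconclusive means mean below 50 but one replicate at or above 50; inactive means mean and every replicate below 50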;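 further: strain carries kanamycin resistance gene driven by streptokinase promoter and grows in 40 µg/ml kanamycin; loss of luminescence reflects streptokinase promoter inhibition or plain growth inhibition; 0% = median of DMSO wells and 100% = positive control at its reference dose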
Autophagy mod: modulators of autophagy. MEF GFP-LC3 puncta imaging; test concentration mostly 10 µM. calls only at 10 µM (by protocol). actives 0.98% (n = 190,000). AID 463193;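 active means percentage of spot-positive cells more than 3 SD above its plate mean, without a fluorescence outlier flag or 80% toxicity; inconclusive means no clear call, values can overlap the other calls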;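 further: spot-positive cell cutoff set from DMSO-treated cells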
Insulin prom up: MIN6 insulin promoter up-regulation; z-score at 5 µM; MIN6 insulin promoter-GFP reporter, high-content imaging; active compounds read high; actives 0.3% (n = 190,000); AID 1625;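 active means z-score above 3 at 5 µM with at least 500 cells counted in the well; inconclusive means wells under 500 cells, flagged as cytotoxic or low count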
WT yeast gro inh: growth inhibition of WT yeast, mitochondrial fusion screen; mitochondrial fusion phenotypic screen, WT strain; inhibition, % at 10 µM; actives 2.1% (n = 190,000); in the data active means inhibition above about 58%; tested in S. cerevisiae
KCC2 mod: modulators of human KCC2 chloride dependent transport; actives 2.2% (n = 190,000); B-score of Tl+ flux slope (higher = more flux/activation; lower = inhibition) at 10 µM; KCC2 cells, thallium flux FluoZin-2 fluorescence;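 active means thallium flux slope and its plate-corrected score both differing from the plate sample mean at a set confidence after two filtering rounds, in either direction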;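 further: slope of fluorescence scaled to starting intensity during 10 to 20 s after thallium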
Target sequence (Q9H2X9 whole entry, looked up): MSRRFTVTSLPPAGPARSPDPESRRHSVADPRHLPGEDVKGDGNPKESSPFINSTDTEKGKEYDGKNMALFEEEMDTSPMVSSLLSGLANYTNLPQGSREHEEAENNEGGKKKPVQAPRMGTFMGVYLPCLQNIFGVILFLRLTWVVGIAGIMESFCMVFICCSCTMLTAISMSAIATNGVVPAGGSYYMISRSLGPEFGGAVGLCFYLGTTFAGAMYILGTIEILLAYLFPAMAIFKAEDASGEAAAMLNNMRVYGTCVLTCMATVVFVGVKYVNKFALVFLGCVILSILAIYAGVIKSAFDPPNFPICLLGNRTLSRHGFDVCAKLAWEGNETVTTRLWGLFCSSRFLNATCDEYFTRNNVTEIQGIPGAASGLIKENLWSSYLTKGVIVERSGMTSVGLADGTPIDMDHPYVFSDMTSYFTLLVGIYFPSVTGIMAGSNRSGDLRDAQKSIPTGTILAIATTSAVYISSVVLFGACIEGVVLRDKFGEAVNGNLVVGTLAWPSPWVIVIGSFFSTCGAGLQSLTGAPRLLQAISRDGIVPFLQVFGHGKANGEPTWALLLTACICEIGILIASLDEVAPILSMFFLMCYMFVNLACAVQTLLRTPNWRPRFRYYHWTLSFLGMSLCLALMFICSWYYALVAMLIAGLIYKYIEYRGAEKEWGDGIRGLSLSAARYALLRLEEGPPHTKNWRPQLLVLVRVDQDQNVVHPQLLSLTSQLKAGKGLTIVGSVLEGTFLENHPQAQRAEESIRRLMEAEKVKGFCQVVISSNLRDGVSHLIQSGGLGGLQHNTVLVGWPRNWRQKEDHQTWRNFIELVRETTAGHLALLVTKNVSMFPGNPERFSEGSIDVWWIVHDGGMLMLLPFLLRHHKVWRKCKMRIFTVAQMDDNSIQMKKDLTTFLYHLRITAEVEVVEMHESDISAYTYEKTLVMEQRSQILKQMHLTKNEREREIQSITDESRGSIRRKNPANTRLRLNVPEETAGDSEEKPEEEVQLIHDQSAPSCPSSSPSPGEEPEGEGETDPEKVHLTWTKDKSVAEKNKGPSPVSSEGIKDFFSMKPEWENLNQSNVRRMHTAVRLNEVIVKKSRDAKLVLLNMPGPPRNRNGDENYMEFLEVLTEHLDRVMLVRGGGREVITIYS
KCC2 sec1: KCC2 (human) modulation, secondary assay; shares compounds with KCC2 mod; HEK293-KCC2, thallium flux, FluoZin2 fluorescence; active compounds read high; normalised thallium flux (F/F0 slope) at 10 µM; actives 15% (n = 3,700); AID 1713;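 active means thallium flux slope above the same plate's solvent-only control mean plus 3 SD; inconclusive means the two replicate wells disagree; inactive means no significant difference from solvent-only control wells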
KCC2 bumet counter: bumetanide-insensitive thallium flux in KCC2 cells with ouabain, counter-screen. actives 49% (n = 3,700). AID 1714. HEK293-KCC2 + bumetanide/ouabain, thallium flux FluoZin2; active compounds read high. shares compounds with KCC2 mod. normalized thallium flux at 10 µM;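 active means thallium entry rate above the same plate's blocked-transporter control wells by more than 3 SD; inconclusive means the two repeat wells disagree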;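 further: raw slope of fluorescence over initial fluorescence between 10 and 20 s after thallium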
KCC2 secondary2: KCC2 (human) modulation, second secondary assay; shares compounds with KCC2 mod; HEK293-KCC2, thallium flux FluoZin2 fluorescence; actives lie on both sides; F/F0 rise rate, 10–20 s post-thallium; actives 23% (n = 3,700); normalized thallium flux at 10 µM;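 active means thallium flux slope more than 3 SD above or below the plate's solvent-only control mean, mostly below; inconclusive means the two repeat wells disagreed; inactive means no significant shift from solvent-only controls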;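 further: raw slope with 0.1% DMSO as baseline and bumetanide as block control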
HEK counter1: acts in parental HEK cells, KCC2 counter-screen. HEK293 parental cells, thallium flux FluoZin2, ouabain; baseline-ratio fluorescence slope, 10–20 s after thallium. thallium flux rate (normalised fluorescence) at 10 µM. actives 46% (n = 3,700). AID 1716. shares compounds with KCC2 mod;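 active means thallium flux rate significantly above the same plate's solvent-only control wells, beyond their mean plus 3 SD; inconclusive means the two replicate wells gave conflicting results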
KCC2 retest ouab: KCC2 (human) modulation, ouabain retest; shares compounds with KCC2 mod; HEK293-KCC2, thallium flux FluoZin2 fluorescence; bidirectional: low = inhibitor, high = activator; raw Tl+ flux slope (below DMSO = inhibition, above = activation) at 10 µM; actives 48% (n = 3,700); AID 1717;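 active means thallium flux slope beyond 3 SD from same-plate DMSO control mean in most replicates, usually higher, sometimes lower; inconclusive means repeat tests gave conflicting results; inactive means no significant difference from controls in most replicates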;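 further: slope of initial-normalized fluorescence between seconds 10 and 20 after thallium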
HEK counter2: parental HEK flux effect, counter-screen 2. shares compounds with KCC2 mod. HEK293 parental, thallium flux FluoZin-2 fluorescence slope. thallium flux slope at 10 µM. actives 33% (n = 3,700);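 active means thallium flux slope above the same plate's solvent-control mean plus 3 SD in both duplicate wells; inconclusive means duplicate wells that disagreed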;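 further: run without ouabain in cells lacking the KCC2 cotransporter; slope of fluorescence scaled to its starting value between 10 and 20 s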
* = called active by the depositor.

How did O=C(O)C1C2CCC(C2)C1C(=O)NCCc1ccccc1 (centres undefined) do in these assays?
SKKanGAS inh: 4

Results for COc1ccccc1/C=C/C(=O)Nc1ccc(S(=O)(=O)Nc2cc(C)on2)cc1 ?
SKKanGAS inh: 5

Results for COc1cc(-c2c(C#N)c(=O)[nH]c3c2c(C)nn3-c2ccccc2)ccc1O ?
Rad51 HR inh: -10; SKKanGAS inh: 18; Autophagy mod: inactive; Insulin prom up: 0.45; WT yeast gro inh: 39; KCC2 mod: -5*; KCC2 sec1: 0.0078; KCC2 bumet counter: 0.0041; KCC2 secondary2: 0.03; HEK counter1: 0.0067; KCC2 retest ouab: inconclusive; HEK counter2: 0.0093

How did On1nnc2c3ccccc3c3ccccc3c21 do in these assays?
Rad51 HR inh: 2; SKKanGAS inh: -2; Autophagy mod: inactive; Insulin prom up: -0.34; WT yeast gro inh: -1

Results for CCOc1ccccc1OCCn1ncc2ccc(OC)c(OC)c2c1=O ?
Rad51 HR inh: 5; SKKanGAS inh: -3; Autophagy mod: inactive; Insulin prom up: -0.49; WT yeast gro inh: -11; KCC2 mod: 0.48

What do the screens show for `COc1cccc2sc(Nc3nnc(-c4ccccc4Cl)o3)nc12`?
Rad51 HR inh: 2; SKKanGAS inh: 91*; Autophagy mod: active; WT yeast gro inh: 9; KCC2 mod: 80*; KCC2 sec1: 0.044*; KCC2 bumet counter: 0.13*; KCC2 secondary2: 0.099*; HEK counter1: inconclusive; KCC2 retest ouab: 0.1*; HEK counter2: 0.11*

Results for S=c1[nH]c2ccccc2n2cccc12 ?
Rad51 HR inh: 12; SKKanGAS inh: 0; Insulin prom up: -0.01; KCC2 mod: 22*; KCC2 sec1: 0.017*; KCC2 bumet counter: 0.087*; KCC2 secondary2: inconclusive; HEK counter1: 0.028*; KCC2 retest ouab: 0.048*; HEK counter2: 0.018*

Results for CCC(C(=O)Nc1cccc(C(=O)O)c1)c1ccccc1 (centres undefined) ?
Rad51 HR inh: -3; SKKanGAS inh: -1; Autophagy mod: inactive; Insulin prom up: -0.16; WT yeast gro inh: -16; KCC2 mod: -0.46

Results for CCN(C(=S)NC(=O)C1CCCC1)C1CCCCC1 ?
Rad51 HR inh: -9; SKKanGAS inh: -2; Autophagy mod: inactive; Insulin prom up: 0.05; WT yeast gro inh: 18; KCC2 mod: 7.3*; KCC2 sec1: 0.012; KCC2 bumet counter: 0.03*; KCC2 secondary2: 0.038; HEK counter1: inconclusive; KCC2 retest ouab: 0.033*; HEK counter2: inconclusive

Results for COc1cccc(NC(=O)COC(=O)COc2ccccc2[N+](=O)[O-])c1 ?
Rad51 HR inh: 20; SKKanGAS inh: -2; Autophagy mod: inactive; Insulin prom up: 0.03; WT yeast gro inh: -6; KCC2 mod: 0.15

How did COc1cc(F)c(S(=O)(=O)N2CCOc3ccccc32)cc1OC do in these assays?
SKKanGAS inh: 8

Results for O=C(NC1CCN(Cc2ccccc2)CC1)c1ccccc1 ?
SKKanGAS inh: 0

Results for Cc1ccc(C(=O)Nc2nnc(-c3ccco3)o2)cc1C ?
Rad51 HR inh: -8; SKKanGAS inh: inconclusive; Autophagy mod: inactive; Insulin prom up: -0.56; WT yeast gro inh: 19; KCC2 mod: 8*; KCC2 sec1: 0.013*; KCC2 bumet counter: 0.039*; KCC2 secondary2: 0.029; HEK counter1: 0.019*; KCC2 retest ouab: 0.038*; HEK counter2: 0.011*

Results for C=C(C)Cn1c(N2CCC(Cc3ccccc3)CC2)nc2c1c(=O)[nH]c(=O)n2C ?
Rad51 HR inh: 2; SKKanGAS inh: 12; Autophagy mod: inactive; WT yeast gro inh: 40; KCC2 mod: -3.6*; KCC2 sec1: 0.0064; KCC2 bumet counter: 0.0059*; KCC2 secondary2: 0.024*; HEK counter1: 0.0067; KCC2 retest ouab: 0.016*; HEK counter2: 0.0095

What do the screens show for `O=C(NNC(=S)NC(=O)C12CC3CC(CC(C3)C1)C2)c1ccncc1`?
SKKanGAS inh: 108*; Autophagy mod: inactive; Insulin prom up: -0.27; WT yeast gro inh: 80*; KCC2 sec1: 0.017*; KCC2 bumet counter: 0.038*; KCC2 secondary2: 0.036; HEK counter1: 0.02*; KCC2 retest ouab: 0.029; HEK counter2: 0.013*

What do the screens show for `CCOc1cc(CNn2cnnc2)cc(Cl)c1OCC(=O)NC(C)(C)C`?
SKKanGAS inh: -1

What do the screens show for `O=c1c2ccccc2[nH]c(=S)n1Cc1ccc2c(c1)OCO2`?
Rad51 HR inh: -34; SKKanGAS inh: -4; Autophagy mod: inactive; Insulin prom up: 1.2; WT yeast gro inh: -13; KCC2 mod: 10*; KCC2 sec1: inconclusive; KCC2 bumet counter: 0.012*; KCC2 secondary2: 0.031; HEK counter1: 0.0098*; KCC2 retest ouab: 0.019; HEK counter2: 0.013*

Results for Cc1cc(=O)oc2cc(OCC(O)CN3CCN(c4ccc(F)cc4)CC3)ccc12 (centres undefined) ?
Rad51 HR inh: 2; SKKanGAS inh: -8; Autophagy mod: inactive; Insulin prom up: -0.38; WT yeast gro inh: 6; KCC2 mod: 0.41

How did Cc1ccc(S(=O)(=O)N(CCC(=O)O)Cc2ccc(Cl)cc2)cc1 do in these assays?
Rad51 HR inh: 7; SKKanGAS inh: 4; Autophagy mod: inactive; WT yeast gro inh: 11; KCC2 sec1: 0.0059; KCC2 bumet counter: 0.0067*; KCC2 secondary2: 0.022*; HEK counter1: 0.0072; KCC2 retest ouab: 0.013*; HEK counter2: 0.011
